Assay type in all cases: functional
Assay [1] relates to Mus musculus. In words: Percent increase in median life span of BDF1 mice with P-388 leukemia at dose 50 mg/kg administered intraperitoneally. Particulars: BDF1, P388, ip, route intraperitoneal.
The species entered for assay [2] is Mus musculus. Briefly: Anticancer activity measured as the number of survivors of the total treated mice with P-388 leukemia at 30 days. The procedure, abridged: (§1)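 BDF1 or CDF1 mice given 10^6 ascitic P-388 leukemia cells ip, then treated ip on days 1, 5 and 9. Cures are survivors over total treated at 30 days.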
The species named for assay [3] is Mus musculus. Briefly: Number of survivors of the total treated mice with B-16 melanoma, at 60 days. The procedure, abridged:
(§2)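 BDF1 mice were implanted ip with a homogenate from 0.05 g of B-16 melanoma and dosed ip on days 1-9. Cures are survivors over total at 60 days.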

The test system of assay [4] is Mus musculus. Briefly: Percent increase in median life span of BDF1 mice with B-16 melanoma at dose 50 mg/kg administered intraperitoneally. Particulars: BDF1, B16, ip, route intraperitoneal. In outline:
(§3)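 BDF1 mice were implanted ip with a homogenate from 0.05 g of B-16 melanoma. Ip dosing ran on days 1-9, starting 24 h after implant, in dose-response studies following NCI protocols. The read-out was percent increase in life span (ILS). T/C ≥125% was taken as significant.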

Assay [5] relates to Mus musculus. In words: Percent increase in median life span of BDF1 mice with B-16 melanoma at dose 3.1 mg/kg administered intraperitoneally. Particulars: BDF1, B16, ip, route intraperitoneal. In outline:
as §3

For assay [6], the species on record is Mus musculus. Briefly: Cures is the number of survivors of the total treated mice (12) with P-388 leukemia, at 30 days. In outline: as §1
The subject of assay [7] is Mus musculus. Briefly: Percent increase in median life span of BDF1 mice with P-388 leukemia at dose 6.25 mg/kg administered intraperitoneally. Particulars: BDF1, P388, ip, route intraperitoneal.
The species entered for assay [8] is Mus musculus. In words: Cures is the number of survivors of the total treated mice (10) with B-16 melanoma, at 60 days. The procedure, abridged:
as §2

Assay [9] concerns Mus musculus. Briefly: Percent increase in median life span of BDF1 mice with P-388 leukemia at dose 100 mg/kg administered intraperitoneally. Particulars: BDF1, P388, ip, route intraperitoneal.
Assay [10] has as its system Mus musculus. Briefly: Percent increase in median life span of BDF1 mice with P-388 leukemia at dose 3.1 mg/kg administered intraperitoneally. Particulars: BDF1, P388, ip, route intraperitoneal.
In assay [11] the test system is Mus musculus. Briefly: Percent increase in median life span of BDF1 mice with B-16 melanoma administered intraperitoneally. The procedure, abridged:
as §3

Assay [12] relates to Mus musculus. In words: Percent increase in median life span of BDF1 mice with P-388 leukemia at dose 25 mg/kg administered intraperitoneally. Particulars: BDF1, P388, ip, route intraperitoneal.
Assay [13] deals with Mus musculus. In words: Percent increase in median life span of BDF1 mice with P-388 leukemia administered intraperitoneally.
For assay [14], the system named is Mus musculus. In words: Percent increase in median life span of BDF1 mice with B-16 melanoma at dose 12 mg/kg administered intraperitoneally. Particulars: BDF1, B16, ip, route intraperitoneal. The procedure, abridged: as §3
Assay [15] deals with Mus musculus. Briefly: Percent increase in median life span of BDF1 mice with P-388 leukemia at dose 200 mg/kg administered intraperitoneally. Particulars: BDF1, P388, ip, route intraperitoneal.
The test system of assay [16] is Mus musculus. In words: Percent increase in median life span of BDF1 mice with P-388 leukemia at dose 12.5 mg/kg administered intraperitoneally. Particulars: BDF1, P388, ip, route intraperitoneal.
Assay [17] concerns Mus musculus. In words: Percent increase in median life span of BDF1 mice with B-16 melanoma at dose 12.5 mg/kg administered intraperitoneally. Particulars: BDF1, B16, ip, route intraperitoneal. In outline: as §3
For assay [18], the system named is Mus musculus. Briefly: Percent increase in median life span of BDF1 mice with B-16 melanoma at dose 6 mg/kg administered intraperitoneally. Particulars: BDF1, B16, ip, route intraperitoneal. In outline: as §3
In assay [19] the test system is Mus musculus. Briefly: Percent increase in median life span of BDF1 mice with B-16 melanoma at dose 25 mg/kg administered intraperitoneally. Particulars: BDF1, B16, ip, route intraperitoneal. The procedure, abridged:
as §3

The ILS is how much longer treated animals lived than controls. `C(/CCc1c2ccccc2c(CC/C=N/NC2=NCCN2)c2ccccc12)=N\NC1=NCCN1.Cl.Cl`: the results for the ILS at 50 mg/kg in the assay on Mus musculus [1] and in the assay with Mus musculus [4] were 30% and 0%, respectively. For the same compound, the Cures in the assay listed under Mus musculus [2] and in the assay listed under Mus musculus [3] was 0 throughout.

Regarding `Cl.Cl.Fc1ccc2c(/C=N/NC3=NCCN3)c3ccccc3c(/C=N/NC3=NCCN3)c2c1`, in the assay on Mus musculus [5], the ILS at 3.1 mg/kg amounted to 183%. Further, the Cures in the assay filed under Mus musculus [6] was determined as 3; in the assay filed under Mus musculus [8], 4. The ILS at 6.25 mg/kg in the assay on Mus musculus [7] was determined as 123%.

In the assay with Mus musculus [9], `Cl.Cl.S=C(NCCCN1CCOCC1)N/N=C/c1c2ccccc2c(/C=N/NC(=S)NCCCN2CCOCC2)c2ccccc12` returned an ILS at 100 mg/kg of 53%. The Cures in the assay filed under Mus musculus [2] and in the assay listed under Mus musculus [3] was 0 in each case. In the assay with Mus musculus [4], this compound showed an increase in lifespan (ILS) at 50 mg/kg of 75%.

For the compound `Cl.Cl.Fc1cccc2c(/C=N/NC3=NCCN3)c3ccccc3c(/C=N/NC3=NCCN3)c12`, the ILS at 3.1 mg/kg in the assay with Mus musculus [10] worked out at 115%; in the assay on Mus musculus [5], 100%. Besides, the Cures in the assay listed under Mus musculus [2] is reported as 0; in the assay filed under Mus musculus [8], 1.

As for `Cl.Cl.S=C(NCCN1CCCCC1)N/N=C/c1c2ccccc2c(/C=N/NC(=S)NCCN2CCCCC2)c2ccccc12`, the increase in life span (ILS) at 50 mg/kg with Mus musculus [1] was found to be 58%. Further, the Cures in the assay filed under Mus musculus [2] is given as 0. The ILS in the assay with Mus musculus [11] is recorded as 0%.

In turn, `CC(C)CN(CC/N=C(\S)N/N=C/c1c2ccccc2c(/C=N/N/C(S)=N/CCN(CC(C)C)CC(C)C)c2ccccc12)CC(C)C.Cl.Cl` gave an increase in lifespan (ILS) at 25 mg/kg with Mus musculus [12] of 33%. In addition, the Cures in the assay filed under Mus musculus [2] is recorded as 0.

As for `CC(C)N(CC/N=C(\S)N/N=C/c1c2ccccc2c(/C=N/N/C(S)=N/CCN(C(C)C)C(C)C)c2ccccc12)C(C)C.Cl.Cl`, the increase in lifespan (ILS) at 100 mg/kg with Mus musculus [9] amounted to 53%. The compound further displayed a Cures in the assay filed under Mus musculus [2] of 0.

In the case of `CN(C)CCCCCCC/N=C(\S)N/N=C/c1c2ccccc2c(/C=N/N/C(S)=N/CCCCCCCN(C)C)c2ccccc12.Cl`, in the assay with Mus musculus [7], the increase in life span (ILS) at 6.25 mg/kg turned out to be 39%. In the assay listed under Mus musculus [2], the Cures came to 0. The same compound displayed an ILS in the assay with Mus musculus [11] of 0%.

Turning to `COCC/N=C(\S)N/N=C/c1c2ccccc2c(/C=N/N/C(S)=N/CCOC)c2ccccc12`, in the assay with Mus musculus [13], the ILS is 0%.

For `N=C(NCc1ccccc1)N/N=C/c1c2ccccc2c(/C=N/NC(=N)NCc2ccccc2)c2ccccc12`, in the assay with Mus musculus [12], the ILS at 25 mg/kg was 68%. This compound also came in with an ILS at 12 mg/kg in the assay on Mus musculus [14] of 47%. Also, the Cures in the assay listed under Mus musculus [2] and in the assay listed under Mus musculus [3] was 0 throughout.

Take `CN(C)c1ccc(N/C(S)=N/N=C/c2c3ccccc3c(/C=N/N=C(/S)Nc3ccc(N(C)C)cc3)c3ccccc23)cc1`: the increase in lifespan (ILS) with Mus musculus [13] worked out at 0%.

In the assay with Mus musculus [15], `CCCO.Clc1cccc2c1C(/C=N/NC1=NCCN1)c1cccc(Cl)c1C2/C=N/NC1=NCCN1` (stereo unspecified) displayed an increase in lifespan (ILS) at 200 mg/kg of 0%. In the assay with Mus musculus [4], this compound gave an ILS at 50 mg/kg of 0%.

As for `Cc1ccc2c(/C=N/NC3=NCCN3)c3ccccc3c(/C=N/NC3=NCCN3)c2c1Cl.Cl.Cl`, the ILS at 12.5 mg/kg in the assay on Mus musculus [16] is 130%; with Mus musculus [17], 220%. Moreover, the Cures in the assay listed under Mus musculus [2] is reported as 0; in the assay filed under Mus musculus [8], 4.

As for `Cl.Cl.Clc1cccc2c1C(/C=N/NC1=NCCN1)c1ccccc1C2/C=N/NC1=NCCN1` (stereo unspecified), the figures for the ILS at 50 mg/kg in the assay with Mus musculus [1] and in the assay on Mus musculus [4] were 100% and 153%, respectively. This compound also displayed a Cures in the assay filed under Mus musculus [8] of 3.

Consider `Cl.Cl.Clc1ccc2c(c1)C(/C=N/NC1=NCCN1)c1ccccc1C2/C=N/NC1=NCCN1` (stereo unspecified), for which, in the assay on Mus musculus [1], the ILS at 50 mg/kg turned out to be 100%. In addition, the increase in life span (ILS) at 12.5 mg/kg in the assay with Mus musculus [17] was determined as 230%. The compound also gave a Cures in the assay listed under Mus musculus [8] of 5.

In the assay with Mus musculus [18], `CN(C)C(=N)N/N=C/c1c2ccccc2c(/C=N/N=C(\N)N(C)C)c2cc(Cl)ccc12.Cl.Cl` displayed an increase in lifespan (ILS) at 6 mg/kg of 39%. In addition, the ILS at 12.5 mg/kg in the assay on Mus musculus [16] was determined as 82%. In addition, the Cures in the assay filed under Mus musculus [2] and in the assay listed under Mus musculus [3] was 0 in each case.

Take `CC(C)/N=C(/N/N=C/c1c2ccccc2c(/C=N/N=C(NC(C)C)NC(C)C)c2ccccc12)NC(C)C`: the increase in life span (ILS) at 50 mg/kg in the assay on Mus musculus [1] stood at 50%. Moreover, the Cures in the assay filed under Mus musculus [2] and in the assay listed under Mus musculus [3] was 0 throughout. Further, in the assay on Mus musculus [11], the ILS is 0%.

In turn, `N=C(N/N=C/c1c2ccccc2c(/C=N/NC(=N)NC2CCc3ccccc32)c2ccccc12)NC1CCc2ccccc21` (stereo unspecified) showed an ILS at 25 mg/kg in the assay with Mus musculus [19] of 62%. In the assay on Mus musculus [15], this compound registered an increase in life span (ILS) at 200 mg/kg of 80%. Moreover, the Cures in the assay listed under Mus musculus [2] and in the assay filed under Mus musculus [3] was 0 in each case.

These data come from ChEMBL document CHEMBL1122207, “Antitumor agents. 2. Bisguanylhydrazones of anthracene-9,10-dicarboxaldehydes” (1982).
